Values joined by “and” are separate entries in the source; they are usually repeats but may differ in a detail not shown here. Equal values may be shown once.
Experiments:
[1] = test system: HEK-CLR-RAMP1+βARR2-GFP cells; assay: Trafficking and colocalization of β-arrestin2-GFP and CLR/RAMP1; format: cell-based, human; conditions: recovery up to 4 h in CGRP-free medium
In short: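 HEK-CLR-RAMP1 cells transiently transfected with β-arrestin2-GFP had surface CLR (HA11) and RAMP1 (Myc) labelled. Cells were given CGRP (2 min to 1 h), washed, and recovered in CGRP-free medium for 1–4 h. SM-19712 10 μM, bafilomycin A1 0.15 or 1 μM, or DMSO was preincubated 20–60 min and kept throughout. After PFA fixation and confocal imaging, β-arrestin2/CLR endosomal colocalization coefficient was measured at 4 h recovery.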

HEK-B2R cells = assay: B2R recycling and colocalization with β-arrestin2-GFP; format: cell-based, human; conditions: SM-19712 10 μM
In short: (§1)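 HEK cells stably expressing HA-tagged B2R or B2R-V2RCT were transiently transfected with β-arrestin2-GFP. Surface receptors were labelled with anti-HA11 (1:100, 30 min, 37°C), then given BK 100 nM for 10 min and recovered in BK-free medium (B2R 1 h; B2R-V2RCT 2 h). SM-19712 10 μM or DMSO was preincubated 20–60 min and kept throughout. Cells were PFA-fixed for confocal imaging; plasma-membrane fraction of fluorescence and colocalization coefficient (0–1) were scored in >20 cells/experiment, n ≥ 3.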

SK-N-MC cells = assay: CGRP-induced Ca2+ signaling, desensitization and resensitization; format: cell-based, human; conditions: SM-19712 10 μM
In short: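 SK-N-MC cells (endogenous CLR/RAMP1) were loaded with Fura-2AM for [Ca2+]i at 37°C. Single challenge used CGRP 100 nM. Desensitization: CGRP 100 nM or vehicle (1 h, 37°C), wash, CGRP-free recovery (4 h for resensitization), then CGRP 100 nM rechallenge. SM-19712 10 μM or DMSO was preincubated 20–60 min and kept throughout. Response was expressed as % of vehicle-treated cells.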

A549 cells = assay: Resensitization of ATII-induced Ca2+ signaling; format: cell-based, human; conditions: ATII 1 μM 1 h, 1 h recovery; SM-19712 10 μM; endogenous AT1AR and ECE-1
In short: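 A549 cells (native AT1AR, ECE-1) were loaded with Fura-2AM for [Ca2+]i at 37°C. They were preincubated with ATII 1 μM or vehicle (1 h, 37°C), washed, recovered 1 h, then rechallenged with ATII 1 μM. SM-19712 10 μM or DMSO was preincubated 20–60 min and kept throughout. Response was expressed as % of vehicle-treated cells.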

HEK-CLR-RAMP1 cells [2] = assay: CGRP-induced Ca2+ signaling, desensitization and resensitization; format: cell-based, human; conditions: SM-19712 10 μM
In short: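 HEK-CLR-RAMP1 cells were loaded with Fura-2AM; [Ca2+]i read at 37°C. Single challenge used CGRP 30 nM. For desensitization/resensitization: CGRP 100 nM or vehicle (1 h, 37°C), wash, 0–6 h recovery, CGRP 30 nM rechallenge. Variants: SM-19712 10 μM (20–60 min preincubation, kept throughout); ECE-1 or non-targeting siRNA pools, 72 h; transient ECE-1a-d-GFP. Response given as % of vehicle-treated cells, n ≥ 3.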

HEK-CLR-RAMP1 cells [3] = assay: CLR and RAMP1 endocytosis and recycling; format: cell-based, human
In short: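 Surface CLR and RAMP1 on HEK-CLR-RAMP1 cells were antibody-labelled via HA11 and Myc epitopes (1:100, 30 min, 37°C). Cells then received CGRP 100 nM for 1 h, were washed, and recovered 0–6 h in CGRP-free medium. Cells were either treated with SM-19712 10 μM (20–60 min preincubation, kept throughout) or transfected 72 h earlier with ECE-1 vs non-targeting siRNA. Confocal scoring gave % total cellular fluorescence at plasma membrane at 6 h.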

HEK-B2R-V2RCT cells = assay: B2R-V2RCT recycling and colocalization with β-arrestin2-GFP; format: cell-based, human; conditions: 2 h recovery, SM-19712 10 μM
In short: as §1

HEK-CLR-RAMP1 cells [4] = assay: Endocytosis and degradation of internalized 125I-His8-CGRP; format: cell-based, human; conditions: 30 min after internalization; SM-19712 10 μM, bafilomycin A1 0.15 or 1 μM
[5] = molecular target: T1, recombinant human (rh) ECE-1 (Homo sapiens, UniProt P42892); assay: Peptide degradation by rhECE-1; format: biochemical; conditions: inhibitor 100 μM
T1 sequence (P42892 1-770): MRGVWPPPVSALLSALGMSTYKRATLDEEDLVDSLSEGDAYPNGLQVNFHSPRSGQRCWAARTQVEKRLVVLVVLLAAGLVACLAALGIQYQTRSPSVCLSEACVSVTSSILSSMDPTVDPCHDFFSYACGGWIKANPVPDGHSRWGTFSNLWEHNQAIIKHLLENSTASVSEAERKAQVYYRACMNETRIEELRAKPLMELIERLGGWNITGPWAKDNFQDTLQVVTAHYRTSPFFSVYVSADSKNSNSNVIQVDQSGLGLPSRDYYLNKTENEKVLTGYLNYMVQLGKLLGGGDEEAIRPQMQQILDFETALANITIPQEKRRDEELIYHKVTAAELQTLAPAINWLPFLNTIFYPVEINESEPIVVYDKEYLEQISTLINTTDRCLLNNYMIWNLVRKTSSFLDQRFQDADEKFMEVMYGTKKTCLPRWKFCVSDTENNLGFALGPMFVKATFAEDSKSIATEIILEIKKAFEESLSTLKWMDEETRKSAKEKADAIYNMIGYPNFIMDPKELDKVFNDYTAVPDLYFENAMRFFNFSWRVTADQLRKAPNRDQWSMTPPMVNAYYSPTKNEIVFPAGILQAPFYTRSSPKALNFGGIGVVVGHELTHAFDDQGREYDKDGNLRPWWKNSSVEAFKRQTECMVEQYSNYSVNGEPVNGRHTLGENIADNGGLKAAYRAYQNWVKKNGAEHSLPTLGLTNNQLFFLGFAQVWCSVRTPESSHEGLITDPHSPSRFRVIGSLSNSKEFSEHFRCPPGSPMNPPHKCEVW
In short: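 Where used, the ECE-1 inhibitor (100 μM) was preincubated with enzyme on ice for 30 min at matching pH before substrate was added. Products were resolved by reversed-phase HPLC and identified by MALDI TOF/TOF mass spectrometry.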

Effect on rhECE-1 degradation of CGRP ([5]; preincubated with ECE-1 on ice 30 min, pH 5.5): abolished | Effect on rhECE-1 degradation of BK ([5]; rhECE-1 83 nM, pH 5.5 and 7.4): prevented this degradation
SMILES: Cc1nn(-c2ccccc2)c(NC(=O)NS(=O)(=O)c2ccc(Cl)cc2)c1C#N.[Na] [SM-19712]
Effect on localization of CLR (RAMP1) and β-arrestin2 during recovery [1]: caused their retention in endosomes | Effect on colocalization coefficient of β-arrestin2 and B2R (HEK-B2R cells; 1 h recovery): did not affect colocalization with B2R | Reduction of recycling of B2R (HEK-B2R cells; BK 100 nM 10 min, 1 h recovery): < 10% | Effect on BK-induced trafficking of B2R and β-arrestin2 (HEK-B2R cells; BK 100 nM 10 min, 60 min recovery): did not affect this trafficking | Effect on response to a single challenge with CGRP ([Ca2+]i) (SK-N-MC cells; CGRP 100 nM): did not affect magnitude or duration | Effect on desensitization of CGRP-induced Ca2+ signaling (SK-N-MC cells): did not affect desensitization | Inhibition of resensitization of CGRP-induced Ca2+ signaling (SK-N-MC cells; 4 h recovery): 33% | Effect on resensitization of responses to ATII (A549 cells): did not affect resensitization | Effect on response to a single challenge with CGRP ([Ca2+]i) (HEK-CLR-RAMP1 cells [2]; CGRP 30 nM): did not affect magnitude or duration | Effect on desensitization of CGRP-induced Ca2+ signaling (HEK-CLR-RAMP1 cells [2]): did not affect desensitization | Effect on resensitization of CGRP-induced Ca2+ signaling (HEK-CLR-RAMP1 cells [2]; 0–6 h recovery): strongly inhibited resensitization at all times | Inhibition of recycling of CLR (CLR at the plasma membrane) (HEK-CLR-RAMP1 cells [3]; 6 h recovery after CGRP 100 nM 1 h, SM-19712 10 μM, siRNA 72 h): > 50% | Effect on localization of CLR/RAMP1 after recovery in CGRP-free medium (HEK-CLR-RAMP1 cells [3]; CGRP 100 nM 1 h, wash, 6 h recovery): caused their retention in endosomes even at 6 h | Change of colocalization coefficient of B2R-V2RCT with β-arrestin2 (HEK-B2R-V2RCT cells): twofold increase | Effect on localization of B2R-V2RCT during recovery (HEK-B2R-V2RCT cells; BK 100 nM 10 min): causing it retention in endosomes with β-arrestin2 | Reduction of recycling of B2R-V2RCT (HEK-B2R-V2RCT cells; BK 100 nM 10 min): ~50% and > 50% | Effect on degradation of internalized 125I-His8-CGRP (HEK-CLR-RAMP1 cells [4]): prevented degradation

From PMC2099187 (The Journal of Cell Biology, 2007)
